Reference: ChEMBL document CHEMBL1122182, “Structure-activity studies on the C-terminal amide of substance P” (1982)
Where a SMILES comes first, the peptide text is derived from it. [ ]: non-standard residue; d: D form. The star is where a group is joined. Nle = CCCC[C@H](N)C(=O)O; NEt2 = CCN(CC)*; X1 = CN(C)N*; NHNH2 = NN*

Experiments:
Assay type in all cases: functional
Cavia porcellus [1] = species: Cavia porcellus; test: In vitro relative affinity was measured in guinea pig ileum
Procedure, shortened: (§1)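 Contraction of isolated guinea pig ileum. Peptide solutions were prepared and used the same day, then discarded. Responses were expressed as pD2, intrinsic activity (αE) and relative affinity.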

Cavia porcellus [2] = species: Cavia porcellus; test: In vitro intrinsic activity was measured in guinea pig ileum; procedure, shortened: as §1
Cavia porcellus [3] = species: Cavia porcellus; test: In vitro (pD2) the negative log of the dose which causes half-maximal contraction was measured in guinea pig ileum; procedure, shortened: as §1
Rattus norvegicus = test: In vivo relative blood pressure potency was measured in rat

Compound | RA (Cavia porcellus [1]) | Activity (Cavia porcellus [2]) | pD2 (Cavia porcellus [3]) | RBP (Rattus norvegicus)
COC(=O)[C@H](CCSC)NC(=O)[C@H](CC(C)C)NC(=O)CNC(=O)[C@H](Cc1ccccc1)NC(=O)[C@H](Cc1ccccc1)NC(=O)[C@H](CCC(N)=O)NC(=O)[C@@H](N)CCC(N)=O (H-QQFFGLM-OMe) | 3.37% | 1 | 7.3 | 1%
CSCC[C@H](NC(=O)[C@H](CC(C)C)NC(=O)CNC(=O)[C@H](Cc1ccccc1)NC(=O)[C@H](Cc1ccccc1)NC(=O)[C@H](CCC(N)=O)NC(=O)[C@@H](N)CCC(N)=O)C(=O)N(C)C (H-QQFFGLM-NMe2) | <0.01% | – | – | 0.2%
CCCC[C@H](NC(=O)[C@H](CC(C)C)NC(=O)CNC(=O)[C@H](Cc1ccccc1)NC(=O)[C@H](Cc1ccccc1)NC(=O)[C@H](CCC(N)=O)NC(=O)[C@@H](N)CCC(N)=O)C(=O)NN (H-QQFFGL[Nle]-NHNH2) | 5% | 1 | 6.63 | 5.2%
CCCC[C@H](NC(=O)[C@H](CC(C)C)NC(=O)CNC(=O)[C@H](Cc1ccccc1)NC(=O)[C@H](Cc1ccccc1)NC(=O)[C@H](CCC(N)=O)NC(=O)[C@@H](N)CCC(N)=O)C(=O)OC (H-QQFFGL[Nle]-OMe) | 3.5% | 1 | 6.47 | 1.5%
CSCC[C@H](NC(=O)[C@H](CC(C)C)NC(=O)CNC(=O)[C@H](Cc1ccccc1)NC(=O)[C@H](Cc1ccccc1)NC(=O)[C@H](CCC(N)=O)NC(=O)[C@@H](N)CCC(N)=O)C(=O)NN(C)C (H-QQFFGLM-X1) | 0.53% | – | 6.6 | <0.05%
CSCC[C@H](NC(=O)[C@H](CC(C)C)NC(=O)CNC(=O)[C@H](Cc1ccccc1)NC(=O)[C@H](Cc1ccccc1)NC(=O)[C@H](CCC(N)=O)NC(=O)[C@@H](N)CCC(N)=O)C(N)=O (H-QQFFGLM-NH2) | 100% | 1 | 8.77 | 100%
CNC(=O)[C@H](CCSC)NC(=O)[C@H](CC(C)C)NC(=O)CNC(=O)[C@H](Cc1ccccc1)NC(=O)[C@H](Cc1ccccc1)NC(=O)[C@H](CCC(N)=O)NC(=O)[C@@H](N)CCC(N)=O (H-QQFFGLM-NHMe) | 1% | 0.85 | 6.77 | 5%
CCCC[C@H](NC(=O)[C@H](CC(C)C)NC(=O)CNC(=O)[C@H](Cc1ccccc1)NC(=O)[C@H](Cc1ccccc1)NC(=O)[C@H](CCC(N)=O)NC(=O)[C@@H](N)CCC(N)=O)C(=O)N(CC)CC (H-QQFFGL[Nle]-NEt2) | 1.3% | 1 | 6.03 | 0.2%
CCCC[C@H](NC(=O)[C@H](CC(C)C)NC(=O)CNC(=O)[C@H](Cc1ccccc1)NC(=O)[C@H](Cc1ccccc1)NC(=O)[C@H](CCC(N)=O)NC(=O)[C@@H](N)CCC(N)=O)C(N)=O (H-QQFFGL[Nle]-NH2) | – | 1 | 7.93 | –
CCCC[C@H](NC(=O)[C@H](CC(C)C)NC(=O)CNC(=O)[C@H](Cc1ccccc1)NC(=O)[C@H](Cc1ccccc1)NC(=O)[C@H](CCC(N)=O)NC(=O)[C@@H](N)CCC(N)=O)C(=O)O (H-QQFFGL[Nle]-OH) | 2.6% | 1 | 6.34 | 1.5%
CSCC[C@H](NC(=O)[C@H](CC(C)C)NC(=O)CNC(=O)[C@H](Cc1ccccc1)NC(=O)[C@H](Cc1ccccc1)NC(=O)[C@H](CCC(N)=O)NC(=O)[C@@H](N)CCC(N)=O)C(=O)NN (H-QQFFGLM-NHNH2) | 1% | 1 | 6.8 | 0.4%
